# Experimental data from ChEMBL document CHEMBL5316288, “Synthetic Strategies for Improving Solubility: Optimization of Novel Pyrazolo[1,5-a]pyrimidine CFTR Activator That Ameliorates Dry Eye Disease” (J Med Chem, 2023).
# Calls of active or inactive are those of the source. The calls are words filed in the database; no cut-off is given here.
# Legend:
# [1] = molecular target: T1, Cystic fibrosis transmembrane conductance regulator (Homo sapiens, UniProt P13569); assay: Activation of human wild-type CFTR stably expressed in CHO-K1 cells co-expressing halide sensors YFP-H148Q/I152L assessed as CFTR-mediated iodide influx incubated for 10 mins by YFP fluorescence quenching assay; type: cell-based
# Target sequence in this assay (P13569 whole entry): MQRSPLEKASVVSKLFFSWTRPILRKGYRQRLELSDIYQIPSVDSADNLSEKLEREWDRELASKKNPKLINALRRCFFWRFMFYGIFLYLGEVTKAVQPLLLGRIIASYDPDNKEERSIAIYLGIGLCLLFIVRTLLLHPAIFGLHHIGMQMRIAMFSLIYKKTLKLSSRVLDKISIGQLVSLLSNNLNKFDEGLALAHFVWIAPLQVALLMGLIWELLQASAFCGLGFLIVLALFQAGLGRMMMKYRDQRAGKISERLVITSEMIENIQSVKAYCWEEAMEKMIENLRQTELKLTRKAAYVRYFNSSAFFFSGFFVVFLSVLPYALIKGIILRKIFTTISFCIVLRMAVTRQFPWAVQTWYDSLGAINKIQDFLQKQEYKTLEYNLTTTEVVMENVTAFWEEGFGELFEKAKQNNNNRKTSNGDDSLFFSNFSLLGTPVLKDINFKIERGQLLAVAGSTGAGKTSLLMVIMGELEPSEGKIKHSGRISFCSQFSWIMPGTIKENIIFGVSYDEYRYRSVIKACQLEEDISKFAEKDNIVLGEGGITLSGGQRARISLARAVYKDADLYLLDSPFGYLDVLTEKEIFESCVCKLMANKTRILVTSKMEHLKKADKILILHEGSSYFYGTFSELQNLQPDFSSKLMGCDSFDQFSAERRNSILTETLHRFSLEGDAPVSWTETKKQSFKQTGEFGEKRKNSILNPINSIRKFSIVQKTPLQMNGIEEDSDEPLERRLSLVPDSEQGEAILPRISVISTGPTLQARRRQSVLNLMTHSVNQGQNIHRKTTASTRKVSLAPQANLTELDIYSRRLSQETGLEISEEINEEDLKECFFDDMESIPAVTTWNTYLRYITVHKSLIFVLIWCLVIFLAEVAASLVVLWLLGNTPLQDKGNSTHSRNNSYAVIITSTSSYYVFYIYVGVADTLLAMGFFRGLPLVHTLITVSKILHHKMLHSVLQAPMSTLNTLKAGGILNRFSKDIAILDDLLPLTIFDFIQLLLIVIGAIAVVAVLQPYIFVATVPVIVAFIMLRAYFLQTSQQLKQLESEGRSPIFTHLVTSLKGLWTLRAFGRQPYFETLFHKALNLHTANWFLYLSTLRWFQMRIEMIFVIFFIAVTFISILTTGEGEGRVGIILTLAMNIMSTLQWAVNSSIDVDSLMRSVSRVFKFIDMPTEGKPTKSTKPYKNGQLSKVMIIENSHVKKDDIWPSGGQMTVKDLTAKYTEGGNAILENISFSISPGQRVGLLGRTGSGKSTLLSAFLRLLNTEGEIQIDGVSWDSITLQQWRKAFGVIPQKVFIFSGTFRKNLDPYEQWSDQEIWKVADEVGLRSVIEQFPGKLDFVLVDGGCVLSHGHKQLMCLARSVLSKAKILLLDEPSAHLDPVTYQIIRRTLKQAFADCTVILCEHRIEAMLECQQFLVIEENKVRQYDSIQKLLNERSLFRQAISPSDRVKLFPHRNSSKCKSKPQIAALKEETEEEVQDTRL
# [2] = Solubility of compound in PBS at 7.5 at 0.5 mg/ml incubated for 90 mins by LC-MS/MS analysis; type: physicochemical
# Procedure, shortened: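 Thermodynamic solubility: compound at 0.5 mg/mL in isotonic phosphate-buffered saline, pH 7.5, vortexed for 90 min. The solution was then filtered sequentially through 0.45, 1.2 and 5.0 μm filters. Concentration was measured by LC-MS/MS against a ≥6-point internal-standard calibration curve (weighted 1/x linear or quadratic) and back-calculated.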
# [3] = molecular target: T1, Cystic fibrosis transmembrane conductance regulator; assay: Activation of human CFTR expressed in CHO-K1 cells assessed as increase in intracellular cAMP level at 10 uM incubated for 10 mins in presence of IBMX by Immunoassay; type: cell-based; conditions: filed as activator
# Target sequence in this assay (P13569 whole entry, looked up): as the sequence (P13569 whole entry) above
# [4] = molecular target: T1, Cystic fibrosis transmembrane conductance regulator; assay: Activation of human wild-type CFTR stably expressed in CHO-K1 cells assessed as increase in chloride current at holding potential 0 mV at 30 uM by whole-cell patch-clamp assay; conditions: filed as activator
# Target sequence in this assay (P13569 whole entry, looked up): as the sequence (P13569 whole entry) above
# [5] = organism: Mus musculus; assay: Amelioration ocular surface damage in scopolamine-induced dry eye in C57BL/6J mouse model assessed as decrease in MMP-2 mRNA expression level in conjunctiva at 0.3 %,TOP 3 times day for 10 days by RT-PCR analysis; type: functional, organism-based; conditions: time 10.0 day
# Procedure, shortened: (§1)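 Dry eye was induced by subcutaneous scopolamine hydrobromide 0.5 mg/0.1 mL three times daily for 14 days. Eye drops (vehicle, 0.3% diquafosol or test agent) followed three times daily for 10 days, with scopolamine continued for the first 8 days. Cornea and conjunctiva mRNA for MMP-2 and TNF-α was quantified by real-time PCR; n = 5.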
# [6] = organism: Mus musculus; assay: Amelioration ocular surface damage in scopolamine-induced dry eye in C57BL/6J mouse model assessed as decrease in TNF-alpha mRNA expression level in cornea at 0.3 %,TOP 3 times day for 10 days by RT-PCR analysis; type: functional, organism-based; conditions: time 10.0 day; procedure, shortened: as §1
# [7] = organism: Mus musculus; assay: Amelioration ocular surface damage in scopolamine-induced dry eye in C57BL/6J mouse model assessed as decrease in IL-17 mRNA expression level in cornea at 0.3 %,TOP 3 times day for 10 days by RT-PCR analysis; type: functional, organism-based; conditions: time 10.0 day
# Procedure, shortened: (§2)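 Dry eye was induced with scopolamine hydrobromide 0.5 mg/0.1 mL given subcutaneously three times daily for 14 days. Eye drops were then applied to both eyes three times daily for 10 days, with scopolamine continued for the first 8 treatment days. The vehicle was 5% polyoxyl 35 castor oil in sodium phosphate buffer. Corneal and conjunctival IL-17 mRNA was measured by real-time PCR; mean ± S.E., n = 5.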
# [8] = organism: Mus musculus; assay: Amelioration ocular surface damage in scopolamine-induced dry eye in C57BL/6J mouse model assessed as decrease in MMP-2 mRNA expression level in cornea at 0.3 %,TOP 3 times day for 10 days by RT-PCR analysis; type: functional, organism-based; conditions: time 10.0 day; procedure, shortened: as §1
# [9] = organism: Mus musculus; assay: Amelioration ocular surface damage in scopolamine-induced dry eye in C57BL/6J mouse model assessed as decrease in TNF-alpha mRNA expression level in conjunctiva at 0.3 %,TOP 3 times day for 10 days by RT-PCR analysis; type: functional, organism-based; conditions: time 10.0 day; procedure, shortened: as §1
# [10] = organism: Mus musculus; assay: Amelioration ocular surface damage in scopolamine-induced dry eye in C57BL/6J mouse model assessed as decrease in IL-17 mRNA expression level in conjunctiva at 0.3 %,TOP 3 times day for 10 days by RT-PCR analysis; type: functional, organism-based; conditions: time 10.0 day; procedure, shortened: as §2
# [11] = organism: Mus musculus; assay: Amelioration ocular surface damage in scopolamine-induced dry eye in C57BL/6J mouse model assessed as recovery of tear volume at 0.3 %,TOP 3 times day for 10 days by phenol red thread test; type: functional, organism-based; conditions: time 10.0 day
# Procedure, shortened: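 In scopolamine-induced dry eye mice (0.5 mg/0.1 mL s.c. three times daily, 14 days), drops were given three times daily for 10 days. Scopolamine continued for the first 8 days. Tear volume was read with phenol red thread placed 15 s in the lateral canthus, wet length by caliper. Readings were taken before induction, after induction and after 10 days of drops; n = 5.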
# [12] = organism: Mus musculus; assay: Effect on tear secretion in C57BL/6J mouse assessed as increase in tear volume at 1 to 72 uM,TOP and measured upto 6 hrs by phenol red thread test; type: functional; conditions: dose 1-72 µM
# Procedure, shortened: (§3)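 Normal female C57BL/6J mice received 2.5 μL eye drops in both eyes, held for 30 s. Vehicle was 5% polyoxyl 35 castor oil in sodium phosphate buffer. Tear volume was read by phenol red thread placed 15 s in the lateral canthus, wet length by caliper. Readings were taken at 0 h (baseline) and at 1, 3 and 6 h post-dose; n = 6.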
# [13] = organism: Mus musculus; assay: Effect on tear secretion in C57BL/6J mouse assessed as maximum tear volume at 1 to 72 uM,TOP and measured after 3 hr by phenol red thread test; type: functional; conditions: dose 1-72 µM; procedure, shortened: as §3
# [14] = molecular target: T1, Cystic fibrosis transmembrane conductance regulator; assay: Activation of human wild-type CFTR stably expressed in rat FRT cells assessed as increase in apical membrane chloride current incubated for 20 mins by patch-clamp assay; type: cell-based
# Target sequence in this assay (P13569 whole entry): as above
Compound,EC50 [1],also measured
COc1ccc(-c2ccnc3cc(C(=O)Nc4ccc(OCCN5CCOCC5)cc4)nn23)cc1OC,6 nM,–
COc1ccc(-c2ccnc3cc(C(=O)N4CCN(Cc5ccccc5)CC4)nn23)cc1OC,730 nM,–
COc1ccc(-c2ccnc3cc(C(=O)Nc4ccc(C(=O)N5CCN(C)CC5)cc4)nn23)cc1OC.Cl,290 nM,"solubility thermodynamic at 1.5 h ([2]; PBS, pH 7.5): 237 µM"
COc1ccc(-c2ccnc3cc(C(=O)N4CCN(C(=O)c5ccccc5)C(C)(C)C4)nn23)cc1OC,200 nM,"solubility thermodynamic at 1.5 h ([2]; PBS, pH 7.5): 1.82 µM"
COc1ccc(-c2ccnc3cc(C(=O)N4CC[C@@H](NC(=O)OC(C)(C)C)C4)nn23)cc1OC,370 nM,–
COC(=O)c1ccc(NC(=O)c2cc3nccc(-c4ccc(OC)c(OC)c4)n3n2)cc1,14 nM,–
COC(=O)C12CC(NC(=O)c3cc4nccc(-c5ccc(OC)c(OC)c5)n4n3)(C1)C2,310 nM,"solubility thermodynamic at 1.5 h ([2]; PBS, pH 7.5): 1.42 µM"
C=C[C@@]1(C)CC(=O)[C@]2(O)[C@@]3(C)[C@@H](O)CCC(C)(C)[C@@H]3[C@H](O)[C@H](OC(C)=O)[C@@]2(C)O1,–,Activity [3]: Active; Activity [4]: Active
O=c1ccn(C2O[C@H](COP(=O)(O)OP(=O)(O)OP(=O)(O)OP(=O)(O)OC[C@H]3O[C@@H](n4ccc(=O)[nH]c4=O)[C@H](O)[C@@H]3O)[C@@H](O)[C@H]2O)c(=O)[nH]1 (some centres undefined),–,Activity [5]: Active; Activity [6]: Active; Activity [7]: Active; Activity [8]: Active; Activity [9]: Active; Activity [10]: Active; Activity [11]: Active
COc1ccc(-c2ccnc3cc(C(=O)Nc4ccc(C(=O)NCCN)cc4)nn23)cc1OC,16000 nM,–
COc1ccc(-c2ccnc3cc(C(=O)N4CCNCC4)nn23)cc1OC,17000 nM,–
COc1ccc(-c2ccnc3cc(C(=O)Nc4ccc(C(=O)O)cc4)nn23)cc1OC,310 nM,"solubility thermodynamic at 1.5 h ([2]; PBS, pH 7.5): 5.21 µM"
COc1ccc(-c2ccnc3cc(C(=O)NCc4ccc(N5CCOCC5)cc4)nn23)cc1OC,710 nM,–
COc1ccc(-c2ccnc3cc(C(=O)N4CCN(C(=O)OC(C)(C)C)CC4)nn23)cc1OC,270 nM,–
COC(=O)c1ccc(NC(=O)c2cc3nccc(-c4ccc(OC)c(OC)c4)n3n2)c(Cl)c1,2700 nM,–
COc1ccc(-c2ccnc3cc(C(=O)Nc4ccc(N5CCOCC5)cc4)nn23)cc1OC,7 nM,–

Compound,EC50 [1],also measured
COc1ccc(-c2ccnc3cc(C(=O)N4CCN(c5ccccc5)CC4)nn23)cc1OC,840 nM,–
COc1ccc(-c2ccnc3cc(C(=O)Nc4ccc(C(=O)O)cc4F)nn23)cc1OC,42 nM,"solubility thermodynamic at 1.5 h ([2]; PBS, pH 7.5): 0.341 µM"
COc1ccc(-c2ccnc3cc(C(=O)N4CCN(C(=O)c5ccccc5)[C@H](C)C4)nn23)cc1OC,–,"solubility thermodynamic at 1.5 h ([2]; PBS, pH 7.5): 159 µM"
COc1ccc(-c2ccnc3cc(C(=O)Nc4ccccc4)nn23)cc1OC,65 nM,"solubility thermodynamic at 1.5 h ([2]; buffer, pH 7.5, 1.5 h): 0.059 µM"
COc1ccc(-c2ccnc3cc(C(=O)N4CCN(C5CC5)CC4)nn23)cc1OC,1400 nM,–
COc1ccc(-c2ccnc3cc(C(=O)N4CCN(C)CC4)nn23)cc1OC,8100 nM,–
CCOc1ccc(NC(=O)c2cc3nccc(-c4ccc(OC)c(OC)c4)n3n2)cc1,18 nM,Activity [12]: Dose-Dependent Effect; Activity [13]: Active; EC50 [14]: 342 nM
COc1ccc(-c2ccnc3cc(C(=O)NC4CCCCC4)nn23)cc1OC,130 nM,–
COC(=O)c1ccc(CNC(=O)c2cc3nccc(-c4ccc(OC)c(OC)c4)n3n2)cc1,470 nM,–
COc1ccc(-c2ccnc3cc(C(=O)N[C@H]4CC[C@H](C(=O)OC)CC4)nn23)cc1OC,–,"solubility thermodynamic at 1.5 h ([2]; PBS, pH 7.5): 1.39 µM"
COc1ccc(-c2ccnc3cc(C(=O)N4CC(NC(=O)OC(C)(C)C)C4)nn23)cc1OC,700 nM,–
COc1ccc(-c2ccnc3cc(C(=O)Nc4ccc(C(=O)N5CCN(C(=O)OC(C)(C)C)CC5)cc4)nn23)cc1OC,17 nM,–
COc1ccc(-c2ccnc3cc(C(=O)N[C@H]4CC[C@@H](C(=O)OC)CC4)nn23)cc1OC,–,"solubility thermodynamic at 1.5 h ([2]; PBS, pH 7.5): 7.55 µM"
COc1ccc(-c2ccnc3cc(C(=O)N4CCN(C(=O)C5CC5)CC4)nn23)cc1OC,1700 nM,–
COc1ccc(-c2ccnc3cc(C(=O)N4CCN(C(=O)c5ccccc5)CC4)nn23)cc1OC,110 nM,"solubility thermodynamic at 1.5 h ([2]; PBS, pH 7.5): 10.1 µM"
COc1ccc(-c2ccnc3cc(C(=O)N4CCN(C(C)C)CC4)nn23)cc1OC,6000 nM,–
